The text below walks through data of ChEMBL document CHEMBL1145138, “Design and synthesis of 4-azaindoles as inhibitors of p38 MAP kinase” (J Med Chem, 2003).

Data set [1] has as its target Mitogen-activated protein kinase 14 (Rattus norvegicus) (UniProt P70618). Nature of the data set: In vivo percent inhibition of LPS stimulated TNF alpha synthesis in rat at a concentration of 10 mg/kg.
Data set [2] deals with Mitogen-activated protein kinase 14 (Homo sapiens, UniProt Q16539). Nature of the data set: In vitro inhibitory concentration against Mitogen-activated protein kinase p38 alpha.
The target of data set [3] is Mitogen-activated protein kinase 14 (Rattus norvegicus) (UniProt P70618). The experiment in a line: In vivo percent inhibition of LPS stimulated TNF alpha synthesis in rat at a concentration of 30 mg/kg. It is filed as functional, organism-based. On the set-up: dose 30 mg/kg. The method in brief:
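Female Wistar/Han rats, 8 per group, were dosed orally at −30 min with compound in CMC vehicle (0.9% NaCl, 0.5% Na-CMC, 0.4% polysorbate 80, 0.9% benzyl alcohol) or with vehicle alone. LPS 50 μg/kg was given ip at 0 h. At 1.5 h, blood was taken by cardiocentesis after CO₂ euthanasia, and serum TNFα was measured by ELISA against vehicle controls.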

The next data set relates to Rattus norvegicus. The experiment in a line: AUC at a dose of 10 mg/Kg administered to female hanover-wistar rat per orally. It is filed as ADME, organism-based, Plasma. The settings on record: in vivo, po. The method in brief:
(§1)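 Female Wistar/Han rats (180–220 g, n=3 per regime) received a single 10 mg/kg oral suspension in 0.9% NaCl, 0.5% Na-CMC, 0.4% polysorbate 80 and 0.9% benzyl alcohol. Blood was taken at 1, 3, 6, 8 and 24 h by orbital sinus or cardiac puncture. Plasma drug was measured by LC/MS after acetonitrile precipitation; the comparison arm was a 10 mg/kg IV bolus.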

Data set [4] in a line: Bioavailability at a dose of 10 mg/Kg administered to female hanover-wistar rat per orally. It is filed as ADME, organism-based. The settings on record: in vivo, po. The method in brief: as §1
Data set [5] is described as follows: CL at a dose of 10 mg/Kg administered to female hanover-wistar rat intravenously. The settings on record: in vivo, iv. In kind it is ADME, organism-based. The method in brief:
(§2)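 Female Wistar/Han rats weighing 180–220 g, 3 per dose regime, received a single 10 mg/kg IV bolus in 50% cyclodextran/water. Blood was drawn under CO₂:O₂ (60:40) via orbital sinus or cardiac puncture at 1, 3, 6, 8 and 24 h. Plasma was protein-precipitated with acetonitrile, diluted in 50 mM formate buffer and quantified by LC/MS.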

Data set [6] in a line: AUC at a dose of 10 mg/Kg administered to female hanover-wistar rat intravenously. It is filed as ADME, organism-based. The settings on record: plasma, iv. The method in brief: as §2
Data set [7] can be described thus: T 1/2 at a dose of 10 mg/Kg administered to female hanover-wistar rat intravenously. It is filed as ADME, organism-based. The settings on record: in vivo, iv. In outline:
as §2

The nature of data set [8]: C max at a dose of 10 mg/Kg administered to female hanover-wistar rat per orally. It is filed as ADME, organism-based. Also on record: dose 10 mg/Kg, route oral. The settings on record: in vivo, po. The method in brief: as §1
Data set [9] can be described thus: T max at a dose of 10 mg/Kg administered to female hanover-wistar rat per orally. It is filed as ADME, organism-based. The settings on record: in vivo, po. The method in brief:
as §1

Data set [10] can be described thus: T 1/2 at a dose of 10 mg/Kg administered to female hanover-wistar rat per orally. It is filed as ADME, organism-based. The settings on record: in vivo, po. The method in brief:
as §1

Data set [11] is described as follows: C max at a dose of 10 mg/Kg administered to female hanover-wistar rat intravenously. In kind it is ADME, organism-based. Also on record: dose 10 mg/Kg, route intravenous. The settings on record: in vivo, iv. The method in brief: as §2

Sequence of Mitogen-activated protein kinase 14 (Q16539 whole entry): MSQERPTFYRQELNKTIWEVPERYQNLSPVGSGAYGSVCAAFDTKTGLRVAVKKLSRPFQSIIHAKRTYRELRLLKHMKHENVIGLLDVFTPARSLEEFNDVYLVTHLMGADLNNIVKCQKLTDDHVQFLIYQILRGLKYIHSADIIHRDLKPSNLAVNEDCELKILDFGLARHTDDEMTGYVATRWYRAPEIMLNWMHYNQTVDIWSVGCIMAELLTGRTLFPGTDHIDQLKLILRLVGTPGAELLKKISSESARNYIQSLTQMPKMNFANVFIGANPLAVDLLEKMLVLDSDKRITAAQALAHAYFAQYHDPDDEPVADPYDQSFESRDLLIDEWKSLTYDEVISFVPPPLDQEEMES
Sequence of Mitogen-activated protein kinase 14 (Rattus norvegicus) (P70618 whole entry): as the sequence (Q16539 whole entry) above, with I17V, L48H, T263A, D321E, L332F counted along it

The compound `CCC(O)CNc1cc(-c2[nH]c3cccnc3c2-c2ccc(F)cc2)ccn1` (stereo unspecified) had an inhibition in data set [1] of 85%. In data set [2], this compound returned an IC50 of 3 nM.
In turn, `Fc1ccc(-c2c(-c3ccncc3)n(CCN3CCOCC3)c3cccnc23)cc1` yielded an inhibition in data set [3] of 79%. For the same compound, half-maximal inhibition in data set [2] (IC50) required 185 nM.
As to `Fc1ccc(-c2c(-c3ccncc3)n(CCN3CCCCC3)c3cccnc23)cc1`, in data set [3], the inhibition is 75%. Inhibition in [2] was half-maximal at 1970 nM (IC50).
As for `Fc1ccc(-c2c(-c3ccncc3)[nH]c3nccnc23)cc1`, the inhibition in data set [3] amounted to 98%. In addition, the IC50 in data set [2] was 53 nM.
For `Nc1ncnc2c1cc(-c1ccncc1)n2-c1ccc(F)cc1`, half-maximal inhibition in data set [2] (IC50) was put at 3300 nM.
Compound `OCCNc1cc(-c2[nH]c3cccnc3c2-c2ccc(F)cc2)ccn1` came in with an inhibition in data set [3] of 88%. This compound came in with an IC50 in data set [2] of 3 nM.
The like results for `Fc1ccc(-c2c(-c3ccncc3)[nH]c3cccnc23)cc1` were, in that order, 46% and 6.5 nM.
Compound `OCCn1c(-c2ccncc2)c(-c2ccc(F)cc2)c2ncccc21` had an IC50 in data set [2] of 172 nM.
The compound `Cn1c(-c2ccncc2)c(-c2ccc(F)cc2)c2ncccc21` yielded an inhibition in data set [3] of 53%. Besides, the IC50 in data set [2] was found to be 98 nM.
Take `Fc1ccc(-c2c(-c3ccncc3)oc3cccnc23)cc1`: the inhibition in [3] is 44%.
As to `CCn1c(-c2ccncc2)c(-c2ccc(F)cc2)c2ncccc21`, the inhibition in [3] worked out at 41%. Besides, the IC50 in [2] was determined as 24 nM.
Take `Fc1ccc(-c2c(-c3ccncc3)[nH]c3ccccc23)cc1`: the IC50 in [2] was 1800 nM.
`Fc1ccc(-c2c(-c3ccncc3)[nH]c3cncnc23)cc1` showed an inhibition in data set [3] of 26%. Besides, the IC50 in data set [2] turned out to be 895 nM.
The like results for `Fc1ccc(-c2c(-c3ccncc3)n(CCN3CCCC3)c3cccnc23)cc1` were, in that order, 86% and 217 nM.
Take `OCCCCNc1cc(-c2[nH]c3cccnc3c2-c2ccc(F)cc2)ccn1`: the inhibition in data set [3] was 69%. The compound also had an IC50 in data set [2] of 5 nM.
Consider `Fc1ccc(-c2c(-c3ccncc3)[nH]c3ccncc23)cc1`, for which the IC50 in data set [2] was 3100 nM.
In the case of `O=C(O)Cn1c(-c2ccncc2)c(-c2ccc(F)cc2)c2ncccc21`, the inhibition in data set [3] is 50%. Besides, half-maximal inhibition in data set [2] (IC50) required 23600 nM.
In data set [2], `COCCn1c(-c2ccncc2)c(-c2ccc(F)cc2)c2ncccc21` had an IC50 of 21 nM.
`C[C@@H](O)CNc1cc(-c2[nH]c3cccnc3c2-c2ccc(F)cc2)ccn1`: in [3], the inhibition was 76%. Also, the results for the AUC (with Rattus norvegicus; in [6]) were 8.4 µM·h and 27.5 µM·h, respectively. Further, the concentration for half-maximal inhibition (IC50) in data set [2] came to 1 nM. In [4], this compound had a bioavailability of 30.5%. Moreover, the clearance in data set [5] was 16.7 mL/min/kg. Moreover, the half-life is 2.9 h in data set [7] and 1.5 h in data set [10]. Moreover, the peak concentration (Cmax) in data set [8] was determined as 2.8 µM; in data set [11] it was 8.8 µM. Moreover, the Tmax in [9] was found to be 1 h.
